Published values gathered from unrelated publications.
Target: Receptor-interacting serine/threonine-protein kinase 1 (RIPK1, Homo sapiens, UniProt Q13546)
Residues used in one study (Q13546 1-671): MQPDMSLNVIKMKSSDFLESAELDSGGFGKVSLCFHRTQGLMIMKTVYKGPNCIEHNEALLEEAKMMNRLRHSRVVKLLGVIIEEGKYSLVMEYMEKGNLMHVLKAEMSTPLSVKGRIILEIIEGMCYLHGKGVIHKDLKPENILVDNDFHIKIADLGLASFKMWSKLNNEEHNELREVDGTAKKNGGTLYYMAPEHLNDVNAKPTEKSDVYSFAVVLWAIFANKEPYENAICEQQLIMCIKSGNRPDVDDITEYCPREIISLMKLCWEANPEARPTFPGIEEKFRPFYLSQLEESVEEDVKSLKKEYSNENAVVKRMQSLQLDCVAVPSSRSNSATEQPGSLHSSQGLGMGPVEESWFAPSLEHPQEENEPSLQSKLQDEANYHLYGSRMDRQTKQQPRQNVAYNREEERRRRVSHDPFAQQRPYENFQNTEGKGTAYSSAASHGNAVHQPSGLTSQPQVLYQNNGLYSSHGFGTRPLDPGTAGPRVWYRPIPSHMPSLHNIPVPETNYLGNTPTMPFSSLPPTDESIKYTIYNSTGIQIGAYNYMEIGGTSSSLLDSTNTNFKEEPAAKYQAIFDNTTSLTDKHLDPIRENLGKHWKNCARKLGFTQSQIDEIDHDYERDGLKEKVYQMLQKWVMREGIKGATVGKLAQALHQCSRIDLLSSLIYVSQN

Compound | observed | technique | concentration | remaining binding
CN(C)c1ncnc(-c2ccc3nc(Nc4cc(CN5CCN(C(=O)CC(F)(F)F)CC5)ccn4)[nH]c3c2)c1Cl | cell-free assay | competition with immobilised ligand | 1 µM | 93%
COc1ncc2cc3ccccc3nc2c1C#N | cell-free assay | competition with immobilised ligand | 5 µM | 100%
O=C(NCCCN1CCOCC1)c1ccc(Nc2nccc(-c3cc4ccccc4s3)n2)cc1 | binding | competition with immobilised ligand | 1 µM | 65%
CN(c1nccc(-c2cnn3ncccc23)n1)C1CC1 | binding |  | 1 µM | 100%
CCCOc1ccc([C@@H]2[C@@H](C(=O)O)[C@H](c3ccc4c(c3)OCO4)CN2CC(=O)Nc2c(CC)cccc2CC)cc1 | cell-free assay | competition with immobilised ligand | 1 µM | 55%
O=C(c1ccc(Nc2nccc(-c3cc4ccccc4s3)n2)cc1)N1CCC(N2CCCC2)CC1 | binding | competition with immobilised ligand | 1 µM | 23%
c1cnn2ncc(-c3ccnc(N4CCC45COC5)n3)c2c1 | binding |  | 1 µM | 83%
C=CC(=O)N1CCC(C(=O)NCC(=O)N2CCN(c3nc(-c4cnc(N)nc4C(F)F)nc(N4CCOCC4)n3)CC2)CC1 | binding | competition with immobilised ligand | 1 µM | 100%
CCN1CCN(Cc2ccc(C(=O)Nc3ccc(C)c(Oc4ccc5c(c4)CC(=O)N5)c3)cc2C(F)(F)F)CC1 | binding | competition with immobilised ligand | 1 µM | 86%
O=C(N1CCS(=O)(=O)CC1)N1C[C@H](c2ccc(OC(F)(F)F)cc2)C[C@H](c2nc(C3CC3)no2)C1 | cell-free assay | competition with immobilised ligand | 1 µM | 100%
O=C(c1ccc(Nc2ncc(Cl)c(-c3ccc(Cl)s3)n2)cc1)N1CCC(N2CCCC2)CC1 | binding | competition with immobilised ligand | 1 µM | 0.5%
O=C(Nc1c[nH]nc1C(=O)NC1CCNCC1)c1cc(F)cc(F)c1 | binding | competition with immobilised ligand | 1 µM | 100%
CCc1ccccc1C(=O)Nc1n[nH]c2c(C)c(F)c(C3C(C#N)=C(C)N(C)C(C)=C3C#N)cc12 | cell-free assay | competition with immobilised ligand | 1 µM | 100%
Cc1cnn2ncc(-c3ccnc(N(C)C)n3)c2c1 | binding |  | 1 µM | 100%
COc1cc(-c2cn(C3CCc4c(F)cccc4N(CC(F)(F)F)C3=O)nn2)ccc1-n1cnc(C)c1 (stereo not drawn) | cell-free assay | competition with immobilised ligand | 1 µM | 100%
COc1cnc(Nc2cccc(S(N)(=O)=O)c2)nc1N1CCN(c2ccccc2)C(=O)C1 | binding | competition with immobilised ligand | 1 µM | 100%
O=C(Nc1ccc(Oc2ccc(F)cc2)cc1)N1CCc2ncccc2[C@H]1c1ccc(F)cc1 | cell-free assay | competition with immobilised ligand | 1 µM | 100%
CC1CCCN1c1nccc(-c2cnn3ncccc23)n1 (stereo not drawn) | binding |  | 1 µM | 100%
